The target of data set [1] is T1, RAF proto-oncogene serine/threonine-protein kinase (Homo sapiens, UniProt P04049). In words: Inhibitory activity against recombinant human RAF proto-oncogene serine/threonine-protein kinase.
The target of data set [2] is T2, MAP kinase p38 (Homo sapiens, UniProt O15264+Q15759+Q16539+P53778). Description: Inhibitory activity against Mitogen-activated protein kinase p38 (MAP kinase). The data set is classed as protein assay.
In data set [3] the target is T3, Mitogen-activated protein kinase 9 (Homo sapiens, UniProt P45984). In words: Inhibition of c-Jun N-terminal kinase 2-alpha 1.
Target sequence in this assay (P45984 whole entry): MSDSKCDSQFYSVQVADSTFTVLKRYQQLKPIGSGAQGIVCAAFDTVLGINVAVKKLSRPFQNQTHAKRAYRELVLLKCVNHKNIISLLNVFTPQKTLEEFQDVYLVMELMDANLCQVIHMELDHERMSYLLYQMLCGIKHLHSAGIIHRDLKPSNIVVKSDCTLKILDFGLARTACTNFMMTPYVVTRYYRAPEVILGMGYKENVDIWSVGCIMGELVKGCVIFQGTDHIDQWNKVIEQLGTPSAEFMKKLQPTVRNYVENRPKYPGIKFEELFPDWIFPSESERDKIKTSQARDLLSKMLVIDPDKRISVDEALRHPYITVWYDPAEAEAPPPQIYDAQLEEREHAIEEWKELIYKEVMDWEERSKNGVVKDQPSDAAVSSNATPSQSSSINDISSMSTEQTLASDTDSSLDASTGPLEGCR
The nature of data set [4]: (§1) Vd sss value in rat. The data set is classed as ADME, organism-based. Particulars: in vivo, read-out: Vdss. Summed up: (§2)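 Male Sprague-Dawley rats, n = 3, dosed iv at 2 mg/kg or orally at 10 mg/kg. Mean plasma concentrations were followed over time. Pharmacokinetic parameters were derived from these plasma profiles.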
The nature of data set [5]: Bioavailability in rat. The data set is classed as ADME, organism-based. To be noted: in vivo. Summed up: as §2
Data set [6] can be described thus: (§3) Clpl value in rat. Particulars: plasma, read-out: Clpl. The data set is classed as ADME, organism-based. Summed up:
as §2

Data set [7] can be described thus: Intravenous half life in rat. The data set is classed as ADME, organism-based. Particulars: in vivo. Summed up:
as §2

Data set [8] is described as follows: Oral maximum concentration in rat. The data set is classed as ADME, organism-based. More on the design: route oral. To be noted: in vivo. The procedure, abridged:
as §2

For data set [9], the species on record is Rattus norvegicus. The description is as §1. The data set is classed as ADME, organism-based. Particulars: in vivo. Summed up:
as §2

Data set [10] concerns the target T2, MAP kinase p38. Description: Inhibition of Mitogen-activated protein kinase p38. The data set is classed as protein assay.
The species entered for data set [11] is Rattus norvegicus. Described as §3. The data set is classed as ADME, organism-based. To be noted: in vivo. Summed up:
as §2

In data set [12] the target is T1, RAF proto-oncogene serine/threonine-protein kinase. In words: Inhibition of human c-Raf kinase.
Data set [13] concerns the target T2, MAP kinase p38. In words: Inhibition of LPS-induced release of Tumor necrosis factor-alpha (TNF-alpha) from human whole blood. The data set is classed as functional, tissue-based.
Data set [14] relates to Rattus norvegicus. In words: (§4) Intravenous half life in rat was determined. The data set is classed as ADME, organism-based. To be noted: in vivo. Summed up: as §2
The target in data set [15] is T3, Mitogen-activated protein kinase 9. In words: Inhibition of c-Jun N-terminal kinase 2-alpha 2.
Target sequence in this assay (P45984 whole entry): as above
Data set [16] has as its target Dual specificity mitogen-activated protein kinase kinase; MEK1/2 (Homo sapiens, UniProt P36507+Q02750). Description: Inhibition of MEK-1, Mitogen activated protein kinase kinase 1. The data set is classed as protein assay.
In another data set the target is Protein kinase C (PKC). In words: Inhibition of Protein kinase C. The data set is classed as protein assay. The procedure, abridged: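 PKC (isozyme mix) was run at room temperature with 10 µM [33P]ATP and 70 µg/mL myelin basic protein substrate, under the supplier's conditions. Stopped with EDTA/pyrophosphate, filter-captured and counted by scintillation.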

In data set [17] the target is cAMP-dependent protein kinase (PKA) (Homo sapiens, UniProt P22694+P17612+P22612). In words: Inhibition of Protein kinase A. The data set is classed as protein assay. Summed up:
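PKA was run at room temperature with 10 µM [33P]ATP and 10 µM kemptide substrate, under the supplier's conditions. The reaction was stopped with 75 mM phosphoric acid. Product was captured on phosphocellulose filters, washed with phosphoric acid and counted by scintillation.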

Data set [18] can be described thus: as §4. Particulars: in vivo. The data set is classed as ADME, organism-based. The procedure, abridged: as §2
The target of data set [19] is T3, Mitogen-activated protein kinase 9. Description: Inhibition of c-Jun N-terminal kinase 2-alpha 1 at 40000 nM.
Target sequence in this assay (P45984 whole entry, looked up): as the sequence (P45984 whole entry) above
Data set [20] concerns the target T1, RAF proto-oncogene serine/threonine-protein kinase. Description: Inhibition of human RAF kinase at 5000 nM.
For data set [21] the target is unchanged. Description: Inhibition human c-Raf kinase at 1000 nM.

Molecules are shown by their SMILES.

T1 sequence (P04049 whole entry): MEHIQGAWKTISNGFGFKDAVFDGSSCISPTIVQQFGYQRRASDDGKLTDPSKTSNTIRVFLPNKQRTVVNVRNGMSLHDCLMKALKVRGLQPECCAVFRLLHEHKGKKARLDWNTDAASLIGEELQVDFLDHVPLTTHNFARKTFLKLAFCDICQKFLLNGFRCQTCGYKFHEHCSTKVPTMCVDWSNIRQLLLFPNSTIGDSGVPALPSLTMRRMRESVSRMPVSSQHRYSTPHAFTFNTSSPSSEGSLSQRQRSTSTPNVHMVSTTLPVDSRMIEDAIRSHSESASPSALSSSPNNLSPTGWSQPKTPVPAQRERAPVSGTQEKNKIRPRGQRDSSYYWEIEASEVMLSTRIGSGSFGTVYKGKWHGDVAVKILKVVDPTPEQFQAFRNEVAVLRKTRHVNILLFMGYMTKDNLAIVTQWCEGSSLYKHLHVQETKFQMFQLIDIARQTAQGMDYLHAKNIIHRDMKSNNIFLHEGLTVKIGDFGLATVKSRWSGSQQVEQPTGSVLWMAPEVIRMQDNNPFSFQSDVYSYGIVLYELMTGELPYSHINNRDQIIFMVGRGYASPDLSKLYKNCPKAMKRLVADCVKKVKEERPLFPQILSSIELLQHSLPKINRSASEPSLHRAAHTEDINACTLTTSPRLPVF

Turning to `Oc1cccc(-c2nc(-c3ccccc3)[nH]c2-c2ccncc2)c1`, the IC50 (as a rule, the concentration at which inhibition is half-maximal) was determined as 23 nM in data set [1] and 140 nM on MAP kinase p38 [2].
As to `Fc1ccc(-c2[nH]c(C3CCCCC3)nc2-c2ccncc2)cc1`, the values for the IC50 (in data set [1]; in data set [3]; against MAP kinase p38 [2]) were 135 nM, 29 nM and 70 nM, respectively.
As to `C[C@H](Nc1nccc(-c2c(-c3cccc(C(F)(F)F)c3)nc(C3CCNCC3)n2C)n1)c1ccccc1`, in data set [4], the Vd was 12.7 L/kg. For the same compound, the bioavailability – broadly, the share of a dose that reaches the circulation, judged against a reference dose that is usually intravenous – in data set [5] was 64%. The clearance in data set [6] amounted to 38.3 mL/min/kg. Besides, the half-life (as a rule, how long it takes for the measured level to halve) in [7] stood at 4.9 h. For the same compound, the peak level in data set [8] (Cmax) was 780 nM.
Turning to `Clc1cc(Cl)cc(-c2[nH]c(-c3ccccc3)nc2-c2ccncc2)c1`, the IC50 in data set [1] stood at 1600 nM; against MAP kinase p38 [2], 137 nM.
`C[C@H](Nc1nccc(-c2[nH]c(C3CCNCC3)nc2-c2cccc(C(F)(F)F)c2)n1)c1ccccc1`: the Vdss (usually the apparent volume that relates the amount in the body to the concentration in plasma or blood) in the data set filed under Rattus norvegicus [9] is 6.5 L/kg. Moreover, in data set [5], the bioavailability was determined as 0%. Besides, the IC50 against MAP kinase p38 [10] was found to be 0.75 nM; in data set [3], 1750 nM; in [12], 3500 nM; against MAP kinase p38 [13] it was 6 nM. For the same compound, the Clpl in the data set filed under Rattus norvegicus [11] came out at 146 mL/min/kg. Moreover, the T1/2 in the data set with Rattus norvegicus [14] is 1 min.
With `Fc1ccc(-c2[nH]c(C3CCNCC3)nc2-c2ccncc2)cc1`, the IC50 in [1] is 80 nM; in [3], 210 nM; at MAP kinase p38 [2], 9 nM.
Regarding `Fc1ccc(-c2[nH]c(C3CCCNC3)nc2-c2ccncc2)cc1` (stereo unspecified), the figures for the IC50 in [1] and in [3] were 110 nM and 140 nM, respectively.
As for `c1ccc(-c2nc(-c3ccncc3)c(-c3ccc(C4CCCCC4)cc3)[nH]2)cc1`, the values for the IC50 (in data set [1]; against MAP kinase p38 [2]) were 570 nM and greater than 10000 nM, respectively.
`c1ccc(-c2nc(-c3ccccc3)c(-c3ccncn3)[nH]2)cc1`: the values for the IC50 (in data set [1]; in [3]; at MAP kinase p38 [2]) were 5000 nM, 1420 nM and 700 nM, respectively.
`FC(F)(F)c1ccc(-c2[nH]c(-c3ccccc3)nc2-c2ccncc2)cc1`: the IC50 in [1] was found to be 1400 nM; against MAP kinase p38 [2], 200 nM.
For `COC(=O)c1ccc(-c2[nH]c(-c3ccccc3)nc2-c2ccncc2)cc1`, the IC50 was greater than 10000 nM against MAP kinase p38 [10] and 320 nM in [12].
In the case of `FC(F)(F)c1cccc(-c2nc(-c3ccccc3)[nH]c2-c2ccncc2)c1`, the IC50 against MAP kinase p38 [10] stood at 86 nM; in data set [3], 910 nM; in data set [12], 2600 nM.
In the case of `Nc1nccc(-c2[nH]c(-c3ccccc3)nc2-c2ccccc2)n1`, the IC50 in data set [1] was found to be 750 nM; in [3], 180 nM; at MAP kinase p38 [2], 57 nM.
Take `C[C@H](Nc1cc(-c2c(-c3cccc(C(F)(F)F)c3)nc(C3CCNCC3)n2C)ccn1)c1ccccc1`: the IC50 is 2200 nM in data set [15]; 1170 nM in [3]; greater than 10000 nM in data set [16]; greater than 1500 nM at Protein kinase C (PKC); 810 nM in data set [12]; greater than 1500 nM in data set [17]. For the same compound, the Vd in data set [4] turned out to be 12.3 L/kg. The same compound gave a bioavailability in data set [5] of 85%. For the same compound, the clearance in [6] stood at 63 mL/min/kg. Further, in data set [8], the peak level (Cmax) was 390 nM. In data set [18], this compound showed a half-life of 2.85 h.
On to `Clc1cccc(-c2nc(-c3ccccc3)[nH]c2-c2ccncc2)c1`, for which the IC50 turned out to be 90 nM in data set [1] and 130 nM against MAP kinase p38 [2].
For `Clc1ccc(-c2[nH]c(-c3ccccc3)nc2-c2ccncc2)cc1Cl` the same measures were 20 nM and 28 nM.
Turning to `C[C@H](Nc1nccc(-c2nc(C3CCNCC3)n(C)c2-c2cccc(C(F)(F)F)c2)n1)c1ccccc1`, the inhibition (in general, the change of the read-out against control, counted positive when it falls) in data set [19] turned out to be 37%; in [20], 26%.
With `COc1ccc(CNc2nccc(-c3[nH]c(C4CCNCC4)nc3-c3cccc(C(F)(F)F)c3)n2)cc1`, the IC50 on MAP kinase p38 [10] was found to be 7.6 nM; in data set [3], 735 nM. In data set [21], this compound registered an inhibition of 66%.
For `CC(C)c1ccc(-c2[nH]c(-c3ccccc3)nc2-c2ccncc2)cc1`, the IC50 in data set [1] was greater than 10000 nM; against MAP kinase p38 [2] it was 2100 nM.
For the compound `c1ccc(-c2nc(-c3ccccc3)c(-c3ccncc3)[nH]2)cc1`, the half-maximal inhibitory concentration (IC50) in data set [1] is 380 nM; in data set [3] it was 130 nM; against MAP kinase p38 [2], 180 nM.
Consider `CNc1nccc(-c2[nH]c(-c3ccccc3)nc2-c2ccccc2)n1`, for which the IC50 was found to be 2100 nM in data set [1], 175 nM in [3] and 120 nM against MAP kinase p38 [2].
For `COc1ccc(-c2nc(-c3ccccc3)[nH]c2-c2ccncc2)cc1`, the IC50 was determined as 950 nM in [1] and 300 nM on MAP kinase p38 [2].
Consider `Fc1cccc(-c2[nH]c(-c3ccccc3)nc2-c2ccncc2)c1`, for which the IC50 turned out to be 3000 nM in data set [1] and 495 nM against MAP kinase p38 [2].
For `Clc1ccc(-c2nc(-c3ccccc3)[nH]c2-c2ccncc2)cc1` the same measures were 56 nM and 48 nM.
As to `c1ccc(-c2ccc(-c3[nH]c(-c4ccccc4)nc3-c3ccncc3)cc2)cc1`, the IC50 in data set [1] is 2500 nM; on MAP kinase p38 [2], 1000 nM.
For `Oc1ccc(-c2[nH]c(-c3ccccc3)nc2-c2ccncc2)cc1`, in that order: 390 nM and 1400 nM.
As for `Nc1nccc(-c2[nH]c(C3CCNCC3)nc2-c2cccc(C(F)(F)F)c2)n1`, the Vd in [4] came to 1.23 L/kg. In data set [5], this compound had a bioavailability of 0%. For the same compound, the IC50 against MAP kinase p38 [10] was found to be 7 nM; in [3], 3300 nM. Besides, the inhibition in [21] turned out to be 36%. In addition, the clearance in [6] was found to be 167 mL/min/kg. For the same compound, in [18], the half-life amounted to 0.132 h.
Turning to `COc1cccc(-c2[nH]c(-c3ccccc3)nc2-c2ccncc2)c1`, the IC50 in data set [1] came to 210 nM; on MAP kinase p38 [2], 550 nM.
As for `Clc1ccccc1-c1nc(-c2ccccc2)[nH]c1-c1ccncc1`, the IC50 in data set [1] was determined as 610 nM; at MAP kinase p38 [2] it was 150 nM.
On to `COc1ccc(CNc2nccc(-c3[nH]c(-c4ccccc4)nc3-c3ccccc3)n2)cc1`, for which the IC50 in data set [1] was found to be 1000 nM; in data set [3], 98 nM; against MAP kinase p38 [2] it was 38 nM.
In the case of `Fc1ccc(-c2nc[nH]c2-c2ccncc2)cc1`, the IC50 was 1300 nM in data set [1], 195 nM in data set [3] and 170 nM on MAP kinase p38 [2].
In the case of `N#Cc1ccc(-c2[nH]c(-c3ccccc3)nc2-c2ccncc2)cc1`, the results for the IC50 (in data set [1]; on MAP kinase p38 [2]) were 86 nM and 970 nM, respectively.
On to `C[C@@H](Nc1nccc(-c2[nH]c(C3CCNCC3)nc2-c2cccc(C(F)(F)F)c2)n1)c1ccccc1`, for which the IC50 was 4500 nM in data set [1], 295 nM in [3], 0.97 nM at MAP kinase p38 [2] and 0.4 nM on MAP kinase p38 [13].

For the origin of these results see ChEMBL document CHEMBL1132637, “Design and synthesis of potent, selective, and orally bioavailable tetrasubstituted imidazole inhibitors of p38 mitogen-activated protein kinase” (J Med Chem, 1999).
